Measured values: ChEMBL document CHEMBL1146475, “Spasmolytic effects, mode of action, and structure-activity relationships of stilbenoids from Nidema boothii” (J Nat Prod, 2004)
Calls of active or inactive are those of the source. The rule behind the calls is not given here.

Tests used:
Ileum [1] = assay: Spasmolytic activity in guinea pig ileum assessed as inhibition of spontaneous contraction; assay type: functional, tissue-based; details: Cavia porcellus
Method in brief: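 Ileum from male guinea-pigs (600-800 g) in Krebs-Henseleit, pH 7.4, isometric tension recorded. After 30 min stabilization and 10 min control period, DMSO-dissolved compound added, one concentration per segment, and recorded 10 min. Inhibition from area under curve of frequency and amplitude. Mean ±SEM of six experiments; IC50 by nonlinear curve fitting.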

Ileum [2] = assay: Spasmolytic activity in guinea pig ileum assessed as inhibition of spontaneous contraction relative to papaverine; assay type: functional, Cavia porcellus
Calmodulin (Bos taurus) = Calmodulin (Bos taurus) (UniProt P62157); assay: Binding affinity to bovine brain calmodulin by electrophoretic mobility assay in presence of calcium chloride
Method in brief: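 CaM pretreated 1.5 h at 30 °C with CaCl2, then test compound (0.33 µg in DMSO) applied; interaction judged from CaM band mobility on 15% polyacrylamide gel electrophoresis.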

[3] = Inhibition of bovine brain CaM-dependent PDE assessed as inorganic phosphate release in presence of bovine brain calmodulin; set-up: species or system Bos taurus
Method in brief: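 Bovine-brain CaM (0.2 µg) preincubated 3 min with 0.015 units CaM-deficient bovine-brain PDE in buffer with 0.3 units 5′-nucleotidase, 45 mM Tris-HCl, 5.6 mM Mg acetate, 45 mM imidazole, 2.5 mM CaCl2, pH 7.0; reaction started with 100 µL 10.8 mM cAMP, run 30 min. Phosphate measured by Sumner method at 660 nm. IC50 from concentration-inhibition curves, mean ±SEM of at least three experiments.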

Ileum [4] = assay: Spasmolytic activity in guinea pig ileum assessed as inhibition of spontaneous contraction in presence of L-NAME; assay type: functional, tissue-based; details: Cavia porcellus
Method in brief: (§1)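 Guinea-pig ileum spontaneous-contraction assay (male, 600-800 g, Krebs-Henseleit pH 7.4, isometric tension, 10 min responses, AUC-based inhibition) run in the presence of L-NAME (500 µM) or ODQ (100 µM). Concentration-response curves as mean ±SEM of six data.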

Ileum [5] = assay: Spasmolytic activity in guinea pig ileum assessed as inhibition of spontaneous contraction in presence of ODQ; assay type: functional, tissue-based; details: Cavia porcellus; method in brief: as §1

Row | Compound | IC50 (Ileum [1]) [nM] | Activity (Calmodulin (Bos taurus)) | IC50 [3] [nM] | Emax (Ileum [1]) [%] | Ratio IC50 (Ileum [2]) | Activity (Ileum [4]) | Activity (Ileum [5])
1 | Oc1cc(O)cc(CCc2ccccc2)c1 [DIHYDROPINOSYLVIN] | 1490 | Active | 36600 | 83.3 | 2.84 |  | 
2 | COc1ccc(Cc2nccc3cc(OC)c(OC)cc23)cc1OC [PAPAVERINE] | 4230 |  |  | 91.8 |  |  | 
3 | COc1cccc(CCc2cc(O)cc(OC)c2)c1 | 1280 | Active |  | 58.6 | 3.3 |  | 
4 | Oc1cccc(CCc2cc(O)cc(O)c2)c1 | 2360 | Active |  | 78.5 | 1.78 |  | 
5 | COc1cc(CCc2ccc(OC)c(OC)c2)cc(OC)c1 | 620 | Active |  | 84.9 | 6.82 |  | 
6 | COc1ccc(CCc2ccccc2)cc1O | 1290 | Active | 21200 | 82.2 | 3.28 |  | 
7 | COC1=CC(=O)C2=C(CCc3cc(O)ccc32)C1=O [EPHEMERANTHOQUINONE] |  | Active | 10900 |  |  |  | 
8 | COc1cccc(CCc2cc(OC)cc(OC)c2)c1 | 960 | Active |  | 75.6 | 4.41 |  | 
9 | Oc1ccc(CCc2cc(O)cc(O)c2)cc1 [DIHYDRORESVERATROL] | 1750 | Active |  | 64.1 | 2.42 |  | 
10 | COc1cc2ccc3c(OC)c(O)ccc3c2c(OC)c1O | 450 |  |  |  |  |  | 
11 | COC1=CC(=O)CC12CCc1cccc(O)c1C2=O (stereo not given) [NIDEMONE] |  | Active | 3200 |  |  |  | 
12 | COc1cc(CCc2ccc(O)c(OC)c2)cc(OC)c1 | 1390 | Active |  | 76.4 | 3.05 |  | 

Continued, in another order:

Row | IC50 (Ileum [1]) [nM] | Activity (Calmodulin (Bos taurus)) | IC50 [3] [nM] | Compound | Emax (Ileum [1]) [%] | Ratio IC50 (Ileum [2]) | Activity (Ileum [4]) | Activity (Ileum [5])
13 | 580 | Active |  | COc1cc(O)cc(CCc2ccc(OC)c(OC)c2)c1 | 66 | 7.32 |  | 
14 | 410 |  |  | COc1cc(O)c2c(c1)CCc1cc(O)ccc1-2 [LUSIANTHRIDIN] |  |  |  | 
15 | 850 | Active |  | Oc1cc(O)cc(CCc2ccc(O)c(O)c2)c1 | 53.6 | 4.94 |  | 
16 | 140 | Active | 10100 | COc1cc(O)cc(CCc2ccc(O)cc2)c1 | 85 | 30.85 |  | 
17 | 700 | Active |  | COc1ccc(CCc2cc(O)cc(O)c2)cc1O | 51.8 | 5.99 |  | 
18 | 260 | Active | 7000 | COc1cc(O)cc(CCc2ccc(O)c(OC)c2)c1 [GIGANTOL] | 81.3 | 16.26 | inactive | inactive
19 | 240 | Active | 13300 | COc1cc(O)cc(CCc2cccc(O)c2)c1 [BATATASIN III] | 67.5 | 17.62 | inactive | inactive
20 | 560 |  |  | COc1cc(CCc2cc(OC)c(O)c(OC)c2)ccc1O [MOSCATILIN] | 73.6 | 7.65 |  | 
21 | 140 | Active | 9000 | COc1cc(O)cc(CCc2ccc(OC)c(O)c2)c1 | 66.5 | 31.33 |  | 
22 | 180 |  | 10300 | CN(C)CCCN1c2ccccc2Sc2ccc(Cl)cc21 [CHLORPROMAZINE] | 81.8 | 23.5 |  | 
